Assay results published in ChEMBL document CHEMBL3232758, “Synthesis and evaluation of carbon-linked analogs of dual orexin receptor antagonist filorexant” (Bioorg Med Chem Lett, 2014).
In brackets after ≈: the same amount, converted by molar mass. Each block holds one molecule with its values, some of them ahead of it. Activity calls are given as the source filed them. No cut-off for these calls is given here.

Key:
Orexin receptor type 2 [1] = biological target: T1, Orexin receptor type 2 (Homo sapiens, UniProt O43614); assay: Binding affinity to human OX2 receptor in cell membrane by in vitro radioligand binding assay; type: cell membranes
T1 sequence (O43614 whole entry): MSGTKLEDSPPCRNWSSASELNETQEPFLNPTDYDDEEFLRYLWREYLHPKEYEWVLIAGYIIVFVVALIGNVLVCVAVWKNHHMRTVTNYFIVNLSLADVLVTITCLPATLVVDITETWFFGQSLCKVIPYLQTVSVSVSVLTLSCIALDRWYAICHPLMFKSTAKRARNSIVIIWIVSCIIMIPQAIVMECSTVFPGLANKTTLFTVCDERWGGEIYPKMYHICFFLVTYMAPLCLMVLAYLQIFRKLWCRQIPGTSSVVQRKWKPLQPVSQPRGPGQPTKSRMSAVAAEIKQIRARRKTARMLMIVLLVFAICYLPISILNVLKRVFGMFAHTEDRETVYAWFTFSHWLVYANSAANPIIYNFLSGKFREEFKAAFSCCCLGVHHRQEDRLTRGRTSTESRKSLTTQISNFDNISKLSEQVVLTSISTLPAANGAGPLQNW
Procedure, shortened: (§1)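 Radioligand binding to membranes from human cells overexpressing OX1R or OX2R; affinity expressed as Ki.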

[2] = biological target: T2, Orexin/Hypocretin receptor type 1 (Homo sapiens, UniProt O43613); assay: Binding affinity to human OX1 receptor in cell membrane by in vitro radioligand binding assay; type: cell membranes; procedure, shortened: as §1
T2 sequence (O43613 whole entry): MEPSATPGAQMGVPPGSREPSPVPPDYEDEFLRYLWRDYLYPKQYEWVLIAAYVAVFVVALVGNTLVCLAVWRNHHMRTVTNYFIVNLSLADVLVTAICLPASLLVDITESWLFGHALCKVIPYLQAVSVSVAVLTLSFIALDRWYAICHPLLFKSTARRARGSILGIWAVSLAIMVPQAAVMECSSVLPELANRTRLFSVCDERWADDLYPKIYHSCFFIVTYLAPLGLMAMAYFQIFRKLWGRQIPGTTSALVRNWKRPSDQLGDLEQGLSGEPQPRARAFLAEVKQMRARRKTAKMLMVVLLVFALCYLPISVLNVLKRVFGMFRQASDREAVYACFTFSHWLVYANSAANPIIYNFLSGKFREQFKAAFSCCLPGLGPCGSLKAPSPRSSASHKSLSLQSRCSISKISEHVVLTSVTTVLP

Orexin receptor type 2 [3] = biological target: T1, Orexin receptor type 2; assay: Antagonist activity at human OX2 receptor assessed as Ca2+ flux by FLIPR assay; type: functional
[4] = biological target: T2, Orexin/Hypocretin receptor type 1; assay: Antagonist activity at human OX1 receptor assessed as Ca2+ flux by FLIPR assay; type: functional
[5] = Lipophilicity, log D of the compound at pH 7 by HPLC analysis; type: physicochemical; settings: buffer
Procedure, shortened: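 High-throughput HPLC logD at pH 7 using a reversed-phase C18 column, with phosphate-buffered saline pH 7 and acetonitrile as mobile phases. The system is calibrated with standards of published shake-flask logD, and logD is read from a linear regression of retention time against logD.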

Cytochrome P450 3A4 [6] = biological target: T3, Cytochrome P450 3A4 (Homo sapiens, UniProt P08684); assay: Inhibition of CYP3A4 (unknown origin); type: ADME
T3 sequence (P08684 whole entry): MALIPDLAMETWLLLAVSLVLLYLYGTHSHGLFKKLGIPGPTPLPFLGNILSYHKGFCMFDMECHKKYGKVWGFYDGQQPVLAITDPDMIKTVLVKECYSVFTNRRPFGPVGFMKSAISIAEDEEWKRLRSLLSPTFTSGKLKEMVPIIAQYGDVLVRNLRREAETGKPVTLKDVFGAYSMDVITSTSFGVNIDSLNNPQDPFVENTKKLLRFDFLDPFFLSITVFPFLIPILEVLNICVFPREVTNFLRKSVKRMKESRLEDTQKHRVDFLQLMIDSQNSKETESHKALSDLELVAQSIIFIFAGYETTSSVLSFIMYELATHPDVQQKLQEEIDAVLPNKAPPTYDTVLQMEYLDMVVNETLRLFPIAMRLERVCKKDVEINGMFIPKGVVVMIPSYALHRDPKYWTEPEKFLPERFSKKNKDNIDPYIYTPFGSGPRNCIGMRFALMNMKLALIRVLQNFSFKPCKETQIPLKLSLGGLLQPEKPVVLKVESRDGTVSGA

[7] = Solubility of the compound at pH 7 by HPLC analysis; type: physicochemical; settings: buffer
[8] = Plasma protein binding in human; type: ADME, cell-free; settings: read-out: PPB (converted)
[9] = Plasma protein binding in dog; type: ADME, cell-free, Canis lupus familiaris; settings: read-out: PPB (converted)
[10] = Clearance in iv dosed dog; type: ADME, organism-based, Canis lupus familiaris; settings: in vivo
[11] = Half life in iv dosed dog; type: ADME, organism-based, Canis lupus familiaris; settings: in vivo
[12] = biological target: Voltage-gated inwardly rectifying potassium channel KCNH2 (Homo sapiens, UniProt Q12809); assay: Inhibition of human ERG
Chain of Voltage-gated inwardly rectifying potassium channel KCNH2 (Q12809 whole entry): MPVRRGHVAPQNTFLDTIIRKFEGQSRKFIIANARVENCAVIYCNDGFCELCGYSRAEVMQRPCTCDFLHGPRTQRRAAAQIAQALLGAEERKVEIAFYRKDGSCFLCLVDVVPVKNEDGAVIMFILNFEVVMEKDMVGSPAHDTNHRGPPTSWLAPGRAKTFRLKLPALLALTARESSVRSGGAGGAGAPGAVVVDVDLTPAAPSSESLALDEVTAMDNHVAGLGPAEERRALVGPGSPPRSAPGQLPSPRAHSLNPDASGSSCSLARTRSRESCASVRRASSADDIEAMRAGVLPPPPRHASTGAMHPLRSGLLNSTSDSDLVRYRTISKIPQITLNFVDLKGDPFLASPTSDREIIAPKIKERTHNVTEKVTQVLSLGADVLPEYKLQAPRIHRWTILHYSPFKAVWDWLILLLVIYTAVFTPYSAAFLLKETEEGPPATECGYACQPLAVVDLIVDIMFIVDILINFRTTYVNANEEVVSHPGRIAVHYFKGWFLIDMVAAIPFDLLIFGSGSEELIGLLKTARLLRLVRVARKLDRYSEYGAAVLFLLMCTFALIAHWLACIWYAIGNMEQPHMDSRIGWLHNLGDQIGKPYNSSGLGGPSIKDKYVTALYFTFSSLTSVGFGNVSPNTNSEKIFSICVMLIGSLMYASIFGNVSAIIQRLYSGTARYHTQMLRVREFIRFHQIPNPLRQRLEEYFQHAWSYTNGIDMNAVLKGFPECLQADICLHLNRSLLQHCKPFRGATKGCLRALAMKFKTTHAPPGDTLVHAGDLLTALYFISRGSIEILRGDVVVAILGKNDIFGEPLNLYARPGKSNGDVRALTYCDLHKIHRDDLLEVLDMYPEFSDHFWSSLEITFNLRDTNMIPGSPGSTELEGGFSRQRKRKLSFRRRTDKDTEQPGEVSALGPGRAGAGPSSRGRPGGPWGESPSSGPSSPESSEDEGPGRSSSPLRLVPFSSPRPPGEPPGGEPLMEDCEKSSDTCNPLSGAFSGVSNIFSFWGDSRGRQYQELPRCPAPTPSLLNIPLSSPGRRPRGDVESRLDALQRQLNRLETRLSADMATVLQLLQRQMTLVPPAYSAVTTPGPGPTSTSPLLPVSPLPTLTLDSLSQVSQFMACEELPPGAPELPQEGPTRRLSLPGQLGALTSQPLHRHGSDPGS

Cytochrome P450 2C9 = Cytochrome P450 2C9 (Homo sapiens, UniProt P11712); assay: Inhibition of CYP2C9 (unknown origin); type: ADME
Chain of Cytochrome P450 2C9 (P11712 whole entry): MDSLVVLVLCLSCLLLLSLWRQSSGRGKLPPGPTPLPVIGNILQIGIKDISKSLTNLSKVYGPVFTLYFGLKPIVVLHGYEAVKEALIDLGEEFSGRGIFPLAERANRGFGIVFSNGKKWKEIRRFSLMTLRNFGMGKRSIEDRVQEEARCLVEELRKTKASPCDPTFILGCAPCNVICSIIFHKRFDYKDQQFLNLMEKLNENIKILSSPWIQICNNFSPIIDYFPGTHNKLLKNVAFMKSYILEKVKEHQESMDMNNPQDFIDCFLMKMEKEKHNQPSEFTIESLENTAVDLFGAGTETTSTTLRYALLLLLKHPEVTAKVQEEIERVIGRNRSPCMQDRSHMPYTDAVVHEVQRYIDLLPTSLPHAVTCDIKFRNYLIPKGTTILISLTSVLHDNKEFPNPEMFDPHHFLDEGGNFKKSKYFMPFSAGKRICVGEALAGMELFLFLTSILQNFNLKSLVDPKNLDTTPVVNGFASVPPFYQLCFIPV

Cytochrome P450 2D6 = Cytochrome P450 2D6 (Homo sapiens, UniProt P10635); assay: Inhibition of CYP2D6 (unknown origin); type: ADME
Chain of Cytochrome P450 2D6 (P10635 whole entry): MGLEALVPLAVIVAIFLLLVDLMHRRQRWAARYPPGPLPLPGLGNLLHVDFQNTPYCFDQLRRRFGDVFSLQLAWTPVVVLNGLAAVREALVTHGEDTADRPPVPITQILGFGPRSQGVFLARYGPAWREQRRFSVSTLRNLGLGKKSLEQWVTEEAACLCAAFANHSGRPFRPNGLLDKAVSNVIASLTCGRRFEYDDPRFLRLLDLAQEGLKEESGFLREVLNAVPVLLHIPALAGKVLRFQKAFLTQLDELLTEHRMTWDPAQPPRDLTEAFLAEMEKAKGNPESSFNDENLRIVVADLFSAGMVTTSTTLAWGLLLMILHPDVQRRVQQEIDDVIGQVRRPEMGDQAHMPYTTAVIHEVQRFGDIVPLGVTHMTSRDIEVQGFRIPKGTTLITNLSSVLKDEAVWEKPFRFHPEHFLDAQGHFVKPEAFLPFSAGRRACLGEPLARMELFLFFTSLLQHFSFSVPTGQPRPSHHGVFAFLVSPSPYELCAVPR

Mus musculus [13] = assay: Sleep promoting activity in wild type mouse sleep EEG model assessed as reduction of active wake at 100 mg/kg, po administered during dark or active phase 4 hrs prior to lights on measured for 2 hrs following drug administration; type: functional, organism-based; set-up: dose 100 mg/kg
Procedure, shortened: (§2)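 Mice carried surgically implanted radiotelemetry transmitters recording EEG and EMG to score vigilance state; wildtype n = 5, OX2R knockout n = 6. Oral 100 mg/kg or vehicle (20% Vit. E TPGS) in a balanced cross-over, dosed in the dark (active) phase 4 h before lights on. Mean time per state was taken in 30 min intervals and compared by a linear mixed-effects repeated-measures t-test.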

Mus musculus [14] = assay: Sleep promoting activity in wild type mouse sleep EEG model assessed as increase in delta sleep at 100 mg/kg, po administered during dark or active phase 4 hrs prior to lights on measured for 2 hrs following drug administration; type: functional, organism-based; set-up: dose 100 mg/kg; procedure, shortened: as §2
Mus musculus [15] = assay: Sleep promoting activity in wild type mouse sleep EEG model assessed as increase in REM sleep at 100 mg/kg, po administered during dark or active phase 4 hrs prior to lights on measured for 2 hrs following drug administration; type: functional, organism-based; set-up: dose 100 mg/kg; procedure, shortened: as §2
Mus musculus [16] = assay: Sleep promoting activity in wild type mouse sleep EEG model assessed as reduction of active wake at 100 mg/kg, po administered during dark or active phase 4 hrs prior to lights on measured during first 30 mins after drug administration; type: functional, organism-based; set-up: dose 100 mg/kg; procedure, shortened: as §2
Mus musculus [17] = assay: Sleep promoting activity in wild type mouse sleep EEG model assessed as increase in delta sleep at 100 mg/kg, po administered during dark or active phase 4 hrs prior to lights on measured during first 30 mins after drug administration; type: functional, organism-based; set-up: dose 100 mg/kg; procedure, shortened: as §2
Mus musculus [18] = assay: Sleep promoting activity in wild type mouse sleep EEG model assessed as increase in REM sleep at 100 mg/kg, po administered during dark or active phase 4 hrs prior to lights on measured during first 30 mins after drug administration; type: functional, organism-based; set-up: dose 100 mg/kg; procedure, shortened: as §2
Mus musculus [19] = assay: Sleep promoting activity in wild type mouse sleep EEG model assessed as duration of sleep at 100 mg/kg, po administered during dark or active phase 4 hrs prior to lights on; type: functional; procedure, shortened: as §2
Mus musculus [20] = assay: Sleep promoting activity in OX2 receptor knockout mouse at 100 mg/kg, po administered during dark or active phase 4 hrs prior to lights on; type: functional, organism-based; set-up: dose 100 mg/kg; procedure, shortened: as §2
[21] = Plasma concentration in mouse at 100 mg/kg, po; type: ADME, organism-based; set-up: dose 100 mg/kg, route oral
CYP3A4 = CYP3A4 (Homo sapiens, UniProt P08684); assay: Time-dependent inhibition of CYP3A4 (unknown origin) assessed as IC50 shift ratio; type: ADME; settings: read-out: Ratio IC50
Chain of CYP3A4 (P08684 whole entry): as the sequence (P08684 whole entry) above

Cytochrome P450 3A4 [22] = biological target: T3, Cytochrome P450 3A4; assay: Time-dependent inhibition of CYP3A4 (unknown origin); type: ADME; settings: TDE = time-dependent effect

SMILES: Cc1ccc(-n2nccn2)c(C(=O)N2C[C@H](/C=C\c3ccc(F)cn3)CC[C@H]2C)c1
Ki (Orexin receptor type 2 [1]): 28 nM
Ki [2]: 135 nM
IC50 (Orexin receptor type 2 [3]): 417 nM
IC50 [4]: 706 nM

SMILES: Cc1ccc(-n2nccn2)c(C(=O)N2C[C@H](C#Cc3cncc(CO)c3)CC[C@H]2C)c1
Ki (Orexin receptor type 2 [1]): 32 nM
Ki [2]: 108 nM

SMILES: Cc1ccc(-n2nccn2)c(C(=O)N2C[C@H](C#Cc3cc(CO)ccn3)CC[C@H]2C)c1
Ki (Orexin receptor type 2 [1]): 42 nM
Ki [2]: 76 nM

SMILES: Cc1ccc(-n2nccn2)c(C(=O)N2C[C@H](C#Cc3ccnc(CO)c3)CC[C@H]2C)c1
Ki (Orexin receptor type 2 [1]): 25 nM
Ki [2]: 75 nM
IC50 (Orexin receptor type 2 [3]): 100 nM
IC50 [4]: 298 nM

SMILES: Cc1ccc(-n2nccn2)c(C(=O)N2C[C@H](C#Cc3cccnc3)CC[C@H]2C)c1
Ki (Orexin receptor type 2 [1]): 41 nM
Ki [2]: 107 nM
IC50 (Orexin receptor type 2 [3]): 28 nM
IC50 [4]: 83 nM

SMILES: Cc1ccc(-n2nccn2)c(C(=O)N2C[C@H](CCc3ccc(F)cn3)CC[C@H]2C)c1
Ki (Orexin receptor type 2 [1]): 26 nM
Ki [2]: 470 nM
IC50 (Orexin receptor type 2 [3]): 145 nM
IC50 [4]: 861 nM

SMILES: Cc1ccc(-n2nccn2)c(C(=O)N2C[C@H](C#Cc3ccc(CO)nc3)CC[C@H]2C)c1
Ki (Orexin receptor type 2 [1]): 150 nM
Ki [2]: 339 nM

SMILES: Cc1ccc(-n2nccn2)c(C(=O)N2C[C@H](C#Cc3ccc(CO)cn3)CC[C@H]2C)c1
Ki (Orexin receptor type 2 [1]): 130 nM
Ki [2]: 211 nM

The next molecules have a lower Ki (Orexin receptor type 2 [1]) than those just listed; values first:

Ki (Orexin receptor type 2 [1]): 24 nM
Ki [2]: 24 nM
SMILES: Cc1ccc(-n2nccn2)c(C(=O)N2C[C@H](C#Cc3cccnc3O)CC[C@H]2C)c1

Ki (Orexin receptor type 2 [1]): 11 nM
Ki [2]: 27 nM
IC50 (Orexin receptor type 2 [3]): 42 nM
IC50 [4]: 100 nM
SMILES: Cc1ccc(-n2nccn2)c(C(=O)N2C[C@H](C#Cc3ccccn3)CC[C@H]2C)c1

Ki (Orexin receptor type 2 [1]): 7.5 nM
Ki [2]: 866 nM
IC50 (Orexin receptor type 2 [3]): 52 nM
IC50 [4]: 3880 nM
SMILES: Cc1ccc(-n2nccn2)c(C(=O)N2C[C@H](C#Cc3cnccc3O)CC[C@H]2C)c1

Ki (Orexin receptor type 2 [1]): 7 nM
Ki [2]: 26 nM
SMILES: Cc1ccc(-n2nccn2)c(C(=O)N2C[C@H](C#Cc3ccncc3)CC[C@H]2C)c1

Ki (Orexin receptor type 2 [1]): 5.6 nM
Ki [2]: 18 nM
IC50 (Orexin receptor type 2 [3]): 26 nM
IC50 [4]: 59 nM
logD [5]: 2.1
SMILES: Cc1ccc(-n2nccn2)c(C(=O)N2C[C@H](C#Cc3cccc(CO)n3)CC[C@H]2C)c1

Ki (Orexin receptor type 2 [1]): 3 nM
Ki [2]: 17 nM
IC50 (Orexin receptor type 2 [3]): 34 nM
IC50 [4]: 140 nM
SMILES: Cc1ccc(-n2nccn2)c(C(=O)N2C[C@H](/C=C/c3ccc(F)cn3)CC[C@H]2C)c1

Ki (Orexin receptor type 2 [1]): 1.1 nM
Ki [2]: 1.1 nM
IC50 (Orexin receptor type 2 [3]): 24 nM
IC50 [4]: 31 nM
IC50 (Cytochrome P450 3A4 [6]): > 50 µM
logD [5]: 3.7
solubility [7]: 124 µM (≈ 50 µg/mL)
fraction unbound [8]: 0.009
fraction unbound [9]: 0.039
clearance [10]: 1.6 mL/min/kg
half-life [11]: 120 min
INH (Cytochrome P450 2C9): 32 µM
INH (Cytochrome P450 2D6): > 50 µM
AUC [21]: 60 µM·h
inhibition (INH) (Cytochrome P450 3A4 [22]): tde
SMILES: Cc1ccc(-n2nccn2)c(C(=O)N2C[C@H](C#Cc3ccc(F)cn3)CC[C@H]2C)c1
INH [12]: 23 µM
Activity (Mus musculus [13]): Active
Activity (Mus musculus [14]): Active
Activity (Mus musculus [15]): Active
Activity (Mus musculus [16]): Active
Activity (Mus musculus [17]): Active
Activity (Mus musculus [18]): Active
Time (Mus musculus [19]): 2 h
Activity (Mus musculus [20]): inactive
IC50 shift (CYP3A4): > 6.4

Ki (Orexin receptor type 2 [1]): 0.53 nM
Ki [2]: 0.56 nM
IC50 (Orexin receptor type 2 [3]): 6.3 nM
IC50 [4]: 6.3 nM
IC50 (Cytochrome P450 3A4 [6]): 4 µM
SMILES: Cc1ccc(-n2nccn2)c(C(=O)N2C[C@H](C#Cc3cccc(CO)c3)CC[C@H]2C)c1

Ki (Orexin receptor type 2 [1]): 0.2 nM
Ki [2]: 1 nM
IC50 (Orexin receptor type 2 [3]): 15 nM
IC50 [4]: 16 nM
SMILES: Cc1ccc(-n2nccn2)c(C(=O)N2C[C@H](COc3ccc(F)cn3)CC[C@H]2C)c1
